Test results taken from ChEMBL document CHEMBL3286242, “Design, synthesis and biological evaluation of arylcinnamide hybrid derivatives as novel anticancer agents” (Eur J Med Chem, 2014).
pIC50: −log10 of the molar value. The source made the active and inactive calls. The calls are words filed in the database; no cut-off is given here.

Columns and labels:
MCF7 = assay: Cytotoxicity against human MCF7 cells assessed as growth inhibition after 72 hrs by MTT assay; assay type: functional, cell-based; conditions: MCF7, 72 h
[1] = Cytotoxicity against human SEM cells assessed as growth inhibition after 72 hrs by MTT assay; assay type: functional, cell-based
Jurkat = assay: Cytotoxicity against human Jurkat cells assessed as growth inhibition after 72 hrs by MTT assay; assay type: functional, cell-based
HT-29 = assay: Cytotoxicity against human HT-29 cells assessed as growth inhibition after 72 hrs by MTT assay; assay type: functional, cell-based; conditions: HT-29, 72 h
CCRF-CEM = assay: Cytotoxicity against human CEM cells assessed as growth inhibition after 72 hrs by MTT assay; assay type: functional, cell-based
LoVo = assay: Cytotoxicity against human LoVo cells assessed as growth inhibition after 72 hrs by MTT assay; assay type: functional, cell-based
HeLa = assay: Cytotoxicity against human HeLa cells assessed as growth inhibition after 72 hrs by MTT assay; assay type: functional, cell-based
Tubulin (Bos taurus) = Tubulin (Bos taurus) (UniProt Q6B856+Q862L2+Q862F3); assay: Inhibition of bovine brain tubulin polymerization at 20 uM by turbidimetry
Outline: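 Purified bovine brain tubulin (10 μM) preincubated with compound in glutamate buffer at 30 °C, cooled to 0 °C, GTP added, then warmed to 30 °C in cuvettes; assembly followed turbidimetrically; concentrations up to 20 μM.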

[2] = Cytotoxicity against human CEM/VBL100 cells assessed as growth inhibition after 72 hrs by MTT assay; assay type: functional, cell-based; conditions: CEM/VBL100, 72 h

Structure (SMILES) | pIC50 (MCF7) | pIC50 [1] | pIC50 (Jurkat) | pIC50 (HT-29) | pIC50 (CCRF-CEM) | pIC50 (LoVo) | pIC50 (HeLa) | inhibition (Tubulin (Bos taurus)) | pIC50 [2]
COc1cccc(/C=C/C(=O)Nc2cc(OC)c(OC)c(OC)c2)c1 | 4.57 | 4.74 | 4.90 | 4.36 | 4.63 | 4.37 | 4.78 | – | –
C=C(Br)C(=O)Nc1cccc(/C=C/C(=O)Nc2cc(OC)c(OC)c(OC)c2)c1 | 5.74 | 7.74 | 6.54 | 5.64 | 7.23 | 6.85 | 6.06 | inactive | –
C=C(Br)C(=O)Nc1cccc(/C=C/C(=O)Nc2ccc(OC)cc2)c1 | 5.60 | 7.15 | 6.33 | 5.64 | 7.59 | 6.26 | 6.10 | inactive | –
C=C(Br)C(=O)Nc1cccc(/C=C/C(=O)Nc2cccc(F)c2)c1 | 5.48 | 6.21 | 6.00 | 5.34 | 4.59 | 6.00 | 5.92 | – | –
C=C(Br)C(=O)Nc1cccc(/C=C/C(=O)Nc2ccc(OCC)cc2)c1 | 5.26 | 6.74 | 6.03 | 5.47 | 7.01 | 6.07 | 5.70 | – | –
C=C(Br)C(=O)Nc1cccc(/C=C/C(=O)Nc2ccccc2)c1 | 4.56 | 5.96 | 5.30 | 4.78 | 6.72 | 5.41 | 5.14 | – | –
C=C(Br)C(=O)Nc1cccc(/C=C/C(=O)Nc2cccc3ccccc23)c1 | 5.55 | 6.08 | 6.17 | 5.19 | 5.74 | 5.94 | 5.85 | – | –
C=C(Br)C(=O)Nc1cccc(/C=C/C(=O)Nc2ccc(OC(F)(F)F)cc2)c1 | 4.36 | 4.71 | 4.52 | 4.21 | 4.89 | 4.52 | 4.54 | – | –
C=C(Br)C(=O)Nc1cccc(/C=C/C(=O)Nc2ccc(Cl)cc2)c1 | 4.96 | 5.92 | 5.59 | 5.10 | 6.34 | 5.23 | 5.55 | – | –
C=C(Br)C(=O)Nc1ccc(/C=C/C(=O)Nc2ccc(OC)cc2)cc1 | 5.52 | 7.10 | 5.85 | 5.51 | 7.66 | 7.22 | 5.80 | – | –
COc1cc(NC(=O)/C=C/c2cccc(N)c2)cc(OC)c1OC | 4.26 | 5.55 | 4.36 | 4.20 | 4.39 | 4.34 | 4.27 | – | –
C=C(Br)C(=O)Nc1cccc(/C=C/C(=O)Nc2ccc(F)c(F)c2)c1 | 5.57 | 7.05 | 6.26 | 5.06 | 7.89 | 6.27 | 5.72 | inactive | –
C=C(Br)C(=O)Nc1cccc(/C=C/C(=O)Nc2ccc(C)cc2)c1 | 5.60 | 6.72 | 6.62 | 5.92 | 6.57 | 5.82 | 5.82 | – | –
C=C(Br)C(=O)Nc1cccc(/C=C/C(=O)Nc2ccc(F)cc2)c1 | 4.87 | 5.08 | 5.21 | 4.44 | 4.78 | 5.32 | 4.77 | – | –
COc1cccc2c1C(=O)c1c(O)c3c(c(O)c1C2=O)C[C@@](O)(C(=O)CO)C[C@@H]3O[C@H]1C[C@H](N)[C@H](O)[C@H](C)O1 [DOXORUBICIN] | – | – | – | – | – | 7.05 | – | – | –
C=C(Br)C(=O)Nc1cccc(/C=C/C(=O)Nc2cc(OC)cc(OC)c2)c1 | 5.52 | 7.40 | 6.01 | 5.44 | 7.96 | 5.92 | 5.66 | – | –
CC[C@]1(O)C[C@@H]2CN(CCc3c([nH]c4ccccc34)[C@@](C(=O)OC)(c3cc4c(cc3OC)N(C)[C@H]3[C@@](O)(C(=O)OC)[C@H](OC(C)=O)[C@]5(CC)C=CCN6CC[C@]43[C@@H]65)C2)C1 [VINBLASTINE] | – | – | – | – | – | – | – | – | 7.68
C=C(Br)C(=O)Nc1cccc(/C=C/C(=O)NCc2ccc(C)cc2)c1 | 5.66 | 5.89 | 6.13 | 5.57 | 6.26 | 5.72 | 5.77 | – | –
C=C(Br)C(=O)Nc1cccc(/C=C/C(=O)Nc2ccc(SC(F)(F)F)cc2)c1 | 4.52 | 4.90 | 4.52 | 4.40 | 4.82 | 4.53 | 4.72 | – | –
COc1cc(NC(=O)/C=C/c2cccc(OCc3ccccc3)c2)cc(OC)c1OC | 5.62 | 5.07 | 5.46 | 5.44 | 4.76 | 4.66 | 5.66 | – | –
C=C(Br)C(=O)Nc1cccc(/C=C/C(=O)Nc2ccc(OC)c(OC)c2)c1 | 5.55 | 8.52 | 6.72 | 5.72 | 7.68 | 6.82 | 6.25 | inactive | –
